The results in this text go back to ChEMBL document CHEMBL1795218, “Selective bone targeting 5-fluorouracil prodrugs: synthesis and preliminary biological evaluation” (Bioorg Med Chem, 2011).

Calls of active or inactive are those of the source. Residues, ends and D or L forms follow the SMILES beside them. *: point of attachment. Acetyl(5-fluorouracil-1-yl) = O=C(Cn1cc(F)c(=O)[nH]c1=O)*; X1 = O=C(CCC(=O)*)OCn1cc(F)c(=O)[nH]c1=O

Series [1] relates to Hydroxyapatite. As to the kind of experiment: Binding affinity to bone mineral hydroxyapatite assessed as binding index after 0.5 hrs by UV-spectrophotometer analysis relative to 5-fluorouracil. Also on record: concentration or dose not given beside the values.
The subject of series [2] is Hydroxyapatite. As to the kind of experiment: Binding affinity to bone mineral hydroxyapatite assessed as binding index after 24 hrs by UV-spectrophotometer analysis relative to 5-fluorouracil. Also noted: concentration or dose not given beside the values. The method, boiled down: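 Hydroxyapatite (25 mg/ml) added to 5 ml conjugate solutions at 500 µg/ml (C0). Sonicated 5 min, then held in a 37 °C water bath for […] or over 24 h. Unbound conjugate read by UV at 254 nm against an absorbance–concentration calibration line. Tetracycline as positive control. Binding index given as mean ± SD, n = 3.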

The test system of series [3] is Plasma. As to the kind of experiment: Prodrug activation in 50% human plasma assessed as 5-fluorouracil release after 60 hrs by RP-HPLC analysis. Format: cell-free. The method, boiled down: (§1)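 Conjugates incubated at 37 °C in PBS pH 7.4 or in 50% (v/v in PBS) human plasma, with a little DMSO added for solubility. Released 5-FU measured by RP-HPLC at 1.0 mL/min, detection at 256 nm, 25 °C.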

Series [4] deals with Plasma. As to the kind of experiment: Prodrug activation in 50% human plasma assessed as 5-fluorouracil release after 5 days by RP-HPLC analysis. The series is classed as cell-free. As to conditions: 120 h. The method, boiled down:
as §1

Series [5] has as its system HeLa. As to the kind of experiment: Cytotoxicity against human HeLa cells after 3 days by MTT assay. The series is classed as functional, cell-based. As to conditions: 72 h. The method, boiled down:
(§2)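 MG-63 or HeLa cells plated at 5×10³ cells/well. Exposed to conjugates at 1–64 µM (5-FU-equivalent), with or without human plasma, for 72 h under 5% CO₂. MTT then added for 2 h and absorbance read at 490 nm. Mean and SD of three independent experiments.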
(In general: Formazan colour is commonly taken as a measure of viable cells.)

Series [6] concerns MG-63. Briefly: Cytotoxicity against human MG63 cells after 3 days by MTT assay. The series is classed as functional, cell-based. As to conditions: MG-63, 72 h. The method, boiled down:
as §2

Series [7] relates to HeLa. As to the kind of experiment: Cytotoxicity against human HeLa cells after 3 days by MTT assay in presence of 50% human plasma. Format: functional, cell-based. The method, boiled down: as §2
The test system of series [8] is MG-63. Briefly: Cytotoxicity against human MG63 cells after 3 days by MTT assay in presence of 50% human plasma. Format: functional, cell-based. The method, boiled down: as §2
The nature of series [9]: AUC in mouse. The series is classed as ADME, organism-based. The note with it: plasma.
Series [10] in a line: Half life in mouse. The series is classed as ADME, organism-based. As to conditions: in vivo.
Series [11] is described as follows: Apparent volume of distribution in mouse. Format: ADME, organism-based. The note with it: in vivo, read-out: Vz.
A further series is filed under the species Mus musculus. As to the kind of experiment: Cmax in mouse. Format: ADME, organism-based. The note with it: in vivo.
Series [12] deals with Femur. Briefly: Biodistribution in po dosed mouse femur after 1 hr. The series is classed as ADME, organism-based. The note with it: in vivo. The method in brief: (§3)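 Mice dosed orally. At 1 h or 12 h, kidney, liver, femur and blood collected. Organs rinsed in cold saline, blotted, extracted with methanol, diluted and centrifuged before analysis. Mean and SD of three independent experiments.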

Series [13] concerns Femur. As to the kind of experiment: Biodistribution in po dosed mouse femur after 12 hrs. Format: ADME, organism-based. The note with it: in vivo. The method in brief:
as §3

The nature of series [14]: Prodrug activation in phosphate buffered saline at pH 7.4 assessed as 5-fluorouracil release after 60 hrs by RP-HPLC analysis. As to conditions: buffer, pH 7.4, 60 h. The method in brief:
as §1

Series [15] is described as follows: Prodrug activation in phosphate buffered saline at pH 7.4 assessed as 5-fluorouracil release after 5 days by RP-HPLC analysis. The note with it: buffer, pH 7.4, 120 h. The method in brief: as §1

`CN(C)[C@@H]1C(O)=C(C(N)=O)C(=O)[C@@]2(O)C(O)=C3C(=O)c4c(O)cccc4[C@@](C)(O)[C@H]3C[C@@H]12`: the results for the Activity in the series with Hydroxyapatite [1] and in the series on Hydroxyapatite [2] were 24.1% and 56.2%, respectively.
For `O=C(O)C[C@H](NC(=O)[C@H](CC(=O)O)NC(=O)[C@H](CC(=O)O)NC(=O)[C@H](CC(=O)O)NC(=O)CCC(=O)OCn1cc(F)c(=O)[nH]c1=O)C(=O)O` (X1-DDDD-OH), the Activity with Hydroxyapatite [1] stood at 16.6%; in the series on Hydroxyapatite [2], 42.5%.
For `O=C(O)C[C@H](NC(=O)[C@H](CC(=O)O)NC(=O)[C@H](CC(=O)O)NC(=O)[C@H](CC(=O)O)NC(=O)[C@H](CC(=O)O)NC(=O)CCC(=O)OCn1cc(F)c(=O)[nH]c1=O)C(=O)O` (X1-DDDDD-OH), in that order: 13.4% and 25.5%.
Usually IC50 stands for the concentration that gives 50% inhibition. One may read the AUC as the area under the concentration-time curve, a measure of exposure. Usually half-life stands for the time needed for the level to fall by half in the phase considered. As a reminder, the Cmax is the peak of the concentration-time curve. As for `O=C(O)C[C@H](NC(=O)[C@H](CC(=O)O)NC(=O)[C@H](CC(=O)O)NC(=O)[C@H](CC(=O)O)NC(=O)[C@H](CC(=O)O)NC(=O)[C@H](CC(=O)O)NC(=O)CCC(=O)OCn1cc(F)c(=O)[nH]c1=O)C(=O)O` (X1-DDDDDD-OH), the Activity was 37.8% in the series with Hydroxyapatite [1], 69.7% in the series on Hydroxyapatite [2], 60.3% in the series on Plasma [3] and 80% in the series with Plasma [4]. Besides, the IC50 with HeLa [5] and in the series with MG-63 [6] was over 64 µM each time. Further, the result in the series on HeLa [7] and in the series with MG-63 [8] was Active. The AUC in series [9] turned out to be 90100 ng·h/mL. The compound further yielded a half-life in [10] of 6.75 h. Moreover, the Vd in series [11] is 32.2 L/kg. Further, in the series filed under Mus musculus, the highest level (Cmax) was 51100 µg/mL. For the same compound, the Drug uptake result with Femur [12] and in the series on Femur [13] was “Active” in each case.
In the case of `O=C(O)C[C@H](NC(=O)[C@H](CC(=O)O)NC(=O)[C@H](CC(=O)O)NC(=O)[C@H](CC(=O)O)NC(=O)Cn1cc(F)c(=O)[nH]c1=O)C(=O)O` ({Acetyl(5-fluorouracil-1-yl)}-DDDD-OH), the Activity came to 14.3% in the series with Hydroxyapatite [1] and 40.2% in the series on Hydroxyapatite [2].
Regarding `O=C(O)C[C@H](NC(=O)[C@H](CC(=O)O)NC(=O)[C@H](CC(=O)O)NC(=O)[C@H](CC(=O)O)NC(=O)[C@H](CC(=O)O)NC(=O)Cn1cc(F)c(=O)[nH]c1=O)C(=O)O` ({Acetyl(5-fluorouracil-1-yl)}-DDDDD-OH), the Activity with Hydroxyapatite [1] was 11.6%; in the series on Hydroxyapatite [2] it was 19.8%.
For the compound `O=C(O)C[C@H](NC(=O)[C@H](CC(=O)O)NC(=O)[C@H](CC(=O)O)NC(=O)[C@H](CC(=O)O)NC(=O)[C@H](CC(=O)O)NC(=O)[C@H](CC(=O)O)NC(=O)Cn1cc(F)c(=O)[nH]c1=O)C(=O)O` ({Acetyl(5-fluorouracil-1-yl)}-DDDDDD-OH), the Activity in the series on Hydroxyapatite [1] stood at 31.4%; in the series with Hydroxyapatite [2], 62.7%; in the series with Plasma [3], 47.4%; in the series with Plasma [4] it was 60%; in series [14], 3.2%; in series [15], 5%. In addition, the 50% inhibitory concentration (IC50) in the series with HeLa [5] and in the series with MG-63 [6] was over 64 µM each time. Besides, the outcome in the series with HeLa [7] and in the series with MG-63 [8] was Active. The AUC in [9] was 76600 ng·h/mL. Besides, in series [10], the half-life was 4.36 h. Also, in [11], the Vd amounted to 24.1 L/kg. The compound also showed a Cmax in the series filed under Mus musculus of 42400 µg/mL. The Drug uptake entry in the series with Femur [12] and in the series on Femur [13] was “Active” throughout.
In the case of `O=c1[nH]cc(F)c(=O)[nH]1` [FLUOROURACIL], the Activity in the series with Hydroxyapatite [1] and in the series on Hydroxyapatite [2] was 0% in each case. The IC50 in the series on HeLa [5] stood at 4 µM; in the series on MG-63 [6], 8 µM. Moreover, the AUC in [9] is 76600 ng·h/mL. The half-life in [10] is 4.36 h. Moreover, the Vd in [11] was 24.1 L/kg. In addition, the Drug uptake result in the series with Femur [12] and with Femur [13] was “Active” throughout.
